Laboratory results from ChEMBL document CHEMBL2086252, “Syntheses and evaluation of anticonvulsant activity of novel branched alkyl carbamates” (J Med Chem, 2012).
Activity calls are given as the source filed them. No cut-off for these calls is given here.

Tests used:
[1] = tested on: Rattus norvegicus; assay: Anticonvulsant activity in po dosed Sprague-Dawley albino rat assessed as protection against maximal electroshock-induced seizures; type: functional
Summary of the method: (§1)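 Quantitative testing: rats dosed orally or ip in MES and scMet tests, and mice dosed ip, including the 6 Hz (32 mA) psychomotor seizure test. ED50 and TD50 were reported in mg/kg with ranges in parentheses. Protective index was calculated as TD50/ED50.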

[2] = tested on: Rattus norvegicus; assay: Anticonvulsant activity in Sprague-Dawley albino rat assessed as protection against maximal electroshock-induced seizures at 30 mg/kg, po after 30 mins; type: functional, organism-based; design: dose 30 mg/kg
Summary of the method: (§2)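 Rats dosed orally. Anti-MES protection was scored as animals protected over animals tested at each time after dosing. Neurotoxicity was scored as motor impairment or sedation, as animals affected over animals tested.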

[3] = tested on: Mus musculus; assay: Anticonvulsant activity in albino CF1 mouse assessed as protection against maximal electroshock-induced seizures at 30 mg/kg, ip after 4 hrs; type: functional, organism-based; design: dose 30 mg/kg
Summary of the method: (§3)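 Mice dosed ip at 30, 100 or 300 mg/kg, then tested 0.5 h and 4 h after administration in the MES or scMet test. Protection was recorded as animals protected over animals tested. Neurotoxicity was recorded as motor impairment or sedation, as animals affected over animals tested.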

[4] = tested on: Mus musculus; assay: Anticonvulsant activity in albino CF1 mouse assessed as protection against maximal electroshock-induced seizures at 30 mg/kg, ip after 0.5 hrs; type: functional, organism-based; design: dose 30 mg/kg; summary of the method: as §3
[5] = tested on: Mus musculus; assay: Anticonvulsant activity in albino CF1 mouse assessed as protection against maximal electroshock-induced seizures at 3 mg/kg, ip after 0.5 hrs; type: functional, organism-based; design: dose 3 mg/kg
[6] = tested on: Mus musculus; assay: Neurotoxicity in albino CF1 mouse assessed as minimal motor impairment at 300 mg/kg, ip after 0.5 hrs by rotarod test; type: toxicity, organism-based; design: dose 300 mg/kg, route intraperitoneal; conditions: in vivo; summary of the method: as §3
[7] = tested on: Mus musculus; assay: Neurotoxicity in albino CF1 mouse assessed as minimal motor impairment at 30 mg/kg, ip after 4 hrs by rotarod test; type: toxicity, organism-based; design: dose 30 mg/kg, route intraperitoneal; conditions: in vivo; summary of the method: as §3
[8] = tested on: Mus musculus; assay: Neurotoxicity in albino CF1 mouse assessed as minimal motor impairment at 300 mg/kg, ip after 4 hrs by rotarod test; type: toxicity, organism-based; design: dose 300 mg/kg, route intraperitoneal; conditions: in vivo; summary of the method: as §3
[9] = tested on: Mus musculus; assay: Anticonvulsant activity in albino CF1 mouse assessed as protection against subcutaneous metrazol-induced seizures at 100 mg/kg, ip after 4 hrs; type: functional, organism-based; design: dose 100 mg/kg; summary of the method: as §3
[10] = tested on: Rattus norvegicus; assay: Neurotoxicity in Sprague-Dawley albino rat assessed as minimal motor impairment at 30 mg/kg, po by rotarod test; type: toxicity, organism-based; design: dose 30 mg/kg, route oral; conditions: in vivo; summary of the method: as §2
[11] = tested on: Mus musculus; assay: Anticonvulsant activity in albino CF1 mouse assessed as protection against subcutaneous metrazol-induced seizures at 300 mg/kg, ip after 4 hrs; type: functional, organism-based; design: dose 300 mg/kg; summary of the method: as §3
[12] = tested on: Rattus norvegicus; assay: Anticonvulsant activity in Sprague-Dawley albino rat assessed as protection against maximal electroshock-induced seizures at 30 mg/kg, po after 4 hrs; type: functional, organism-based; design: dose 30 mg/kg; summary of the method: as §2
[13] = tested on: Mus musculus; assay: Anticonvulsant activity in albino CF1 mouse assessed as protection against maximal electroshock-induced seizures at 300 mg/kg, ip after 4 hrs; type: functional, organism-based; design: dose 300 mg/kg; summary of the method: as §3
[14] = tested on: Mus musculus; assay: Neurotoxicity in albino CF1 mouse assessed as minimal motor impairment at 3 mg/kg, ip after 0.5 hrs by rotarod test; type: toxicity, organism-based; design: dose 3 mg/kg, route intraperitoneal; conditions: in vivo
[15] = tested on: Mus musculus; assay: Anticonvulsant activity in albino CF1 mouse assessed as protection against maximal electroshock-induced seizures at 10 mg/kg, ip after 0.5 hrs; type: functional, organism-based; design: dose 10 mg/kg
[16] = tested on: Rattus norvegicus; assay: Anticonvulsant activity in ip dosed Sprague-Dawley albino rat assessed as protection against pilocarpine-induced status epilepticus after 0.5 hrs; type: functional
Summary of the method: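 Pilocarpine status epilepticus model in rats. Number and severity of convulsive seizures were observed behaviourally.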

[17] = tested on: Mus musculus; assay: Neurotoxicity in albino CF1 mouse assessed as minimal motor impairment at 100 mg/kg, ip after 4 hrs by rotarod test; type: toxicity, organism-based; design: dose 100 mg/kg, route intraperitoneal; conditions: in vivo; summary of the method: as §3
[18] = tested on: Mus musculus; assay: Anticonvulsant activity in albino CF1 mouse assessed as protection against subcutaneous metrazol-induced seizures at 300 mg/kg, ip after 0.5 hrs; type: functional, organism-based; design: dose 300 mg/kg; summary of the method: as §3
[19] = tested on: Mus musculus; assay: Anticonvulsant activity in albino CF1 mouse assessed as protection against subcutaneous metrazol-induced seizures at 30 mg/kg, ip after 0.5 hrs; type: functional, organism-based; design: dose 30 mg/kg; summary of the method: as §3
[20] = tested on: Rattus norvegicus; assay: Neurotoxicity in pilocarpine-induced status epilepticus Sprague-Dawley albino rat model assessed as minimal motor impairment at 200 mg/kg, ip after 0.5 hrs by rotarod test; type: toxicity, organism-based; design: dose 200 mg/kg, route intraperitoneal; conditions: in vivo
Summary of the method: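 Rat pilocarpine status epilepticus model: test carbamate given at 0 or 30 min after the first observed Racine stage 3 motor seizure, which marks SE onset. Neurotoxicity was scored within the same model.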

[21] = tested on: Mus musculus; assay: Neurotoxicity in albino CF1 mouse assessed as minimal motor impairment at 30 mg/kg, ip after 0.5 hrs by rotarod test; type: toxicity, organism-based; design: dose 30 mg/kg, route intraperitoneal; conditions: in vivo; summary of the method: as §3
[22] = tested on: Mus musculus; assay: Anticonvulsant activity in albino CF1 mouse assessed as protection against maximal electroshock-induced seizures at 300 mg/kg, ip after 0.5 hrs; type: functional, organism-based; design: dose 300 mg/kg; summary of the method: as §3
[23] = tested on: Mus musculus; assay: Anticonvulsant activity in ip dosed albino CF1 mouse assessed as protection against maximal electroshock-induced seizures; type: functional; summary of the method: as §1
[24] = Neurotoxicity in po dosed Sprague-Dawley albino rat assessed as minimal motor impairment by rotarod test; type: toxicity, organism-based; conditions: in vivo
Summary of the method: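 Rats dosed orally; 4 rats per time point after dosing. Neurotoxicity was scored as motor impairment or sedation and reported as number of animals affected over number tested.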

[25] = tested on: Mus musculus; assay: Neurotoxicity in albino CF1 mouse assessed as minimal motor impairment at 10 mg/kg, ip after 0.5 hrs by rotarod test; type: toxicity, organism-based; design: dose 10 mg/kg, route intraperitoneal; conditions: in vivo
[26] = tested on: Mus musculus; assay: Anticonvulsant activity in albino CF1 mouse assessed as protection against subcutaneous metrazol-induced seizures at 30 mg/kg, ip after 4 hrs; type: functional, organism-based; design: dose 30 mg/kg; summary of the method: as §3
[27] = tested on: Rattus norvegicus; assay: Protective index, ratio of TD50 for po dosed Sprague-Dawley albino rat by rotarod test to ED50 for po dosed Sprague-Dawley albino rat by maximal electroshock seizures test; type: functional
Summary of the method: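 Protective index calculated as TD50/ED50, with TD50 and ED50 taken from the same species and dosing route.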

[28] = tested on: Mus musculus; assay: Anticonvulsant activity in albino CF1 mouse assessed as protection against maximal electroshock-induced seizures at 100 mg/kg, ip after 4 hrs; type: functional, organism-based; design: dose 100 mg/kg; summary of the method: as §3
[29] = Neurotoxicity in ip dosed albino CF1 mouse assessed as minimal motor impairment by rotarod test; type: toxicity, organism-based; conditions: in vivo; summary of the method: as §1
[30] = tested on: Rattus norvegicus; assay: Anticonvulsant activity in Sprague-Dawley albino rat assessed as protection against maximal electroshock-induced seizures at 30 mg/kg, po after 1 hr; type: functional, organism-based; design: dose 30 mg/kg; summary of the method: as §2
[31] = tested on: Rattus norvegicus; assay: Anticonvulsant activity in Sprague-Dawley albino rat assessed as protection against maximal electroshock-induced seizures at 30 mg/kg, po after 15 mins; type: functional, organism-based; design: dose 30 mg/kg; summary of the method: as §2
[32] = tested on: Mus musculus; assay: Anticonvulsant activity in albino CF1 mouse assessed as protection against maximal electroshock-induced seizures at 100 mg/kg, ip after 0.5 hrs; type: functional, organism-based; design: dose 100 mg/kg; summary of the method: as §3

## NC(=O)OCCc1ccccc1 [PHENYLETHYL CARBAMATE]
[1]
  ED50: 16 mg/kg
[2]
  Activity: Active
[3]
  Activity: inactive
[4]
  Activity: Active
[5]
  Activity: inactive
[6]
  Activity: Toxic
[7]
  Activity: Non-toxic
[8]
  Activity: Non-toxic
[9]
  Activity: inactive
[10]
  Activity: Non-toxic
[11]
  Activity: inactive
[12]
  Activity: inactive
[13]
  Activity: Active
[14]
  Activity: Non-toxic
[15]
  Activity: inactive
[16]
  ED50: 105 mg/kg
  ED97: 221 mg/kg
[17]
  Activity: Non-toxic
[18]
  Activity: Active
[19]
  Activity: inactive
[20]
  Activity: Toxic
[21]
  Activity: Non-toxic
[22]
  Activity: Active
[23]
  ED50: 18 mg/kg
[24]
  TD50: < 400 mg/kg
[25]
  Activity: Non-toxic
[26]
  Activity: inactive
[27]
  Ratio TD50/ED50: <25
[28]
  Activity: inactive
[29]
  TD50: 114 mg/kg
[30]
  Activity: Active
[31]
  Activity: Active
[32]
  Activity: Active
